Assay results from PMC11789357 (Journal of Translational Medicine, 2025).

Experiments:
BaF3-hEPOR cells = assay: Western blot of EPOR downstream signaling; type: cell-based, murine; conditions: 10 min treatment, monitored 4 days
Outline: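 They were exposed 10 min, pelleted, and resuspended in EPO-free medium. Lysates were taken at 0 min, 30 min, 1 h, 4 h and 1–4 days. Western blots on 4–20% gels were probed for p-ERK1/2 and p-STAT5.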

[1] = Single-dose PK study in healthy BALB/c mice; type: in vivo, mouse; conditions: SC 0.08 mg/kg single dose
Outline: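 Female BALB/c mice received a single sc injection of test compound or peptide dimer. Blood was sampled at several times over 14 days, and serum drug level was measured by MSD immunoassay. Mean concentration–time curves gave Tmax, Cmax, t1/2, AUC0-t, AUC0-∞ and MRT.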

UT-7 cells [2] = conditions: ref [21], [23]; cited from earlier work
UT-7 cells [3] = assay: CellTiter-Glo cell proliferation / survival assay; type: cell-based, human; conditions: medium without EPO; matched doses 1000 ng/mL (20 nM) vs 4 U/mL, 200 ng/mL (4 nM) vs 0.8 U/mL
[4] = molecular target: EPOR extracellular domain-IgFc construct (UniProt P19235); assay: SPR
Sequence of UniProt P19235 (P19235 25-250): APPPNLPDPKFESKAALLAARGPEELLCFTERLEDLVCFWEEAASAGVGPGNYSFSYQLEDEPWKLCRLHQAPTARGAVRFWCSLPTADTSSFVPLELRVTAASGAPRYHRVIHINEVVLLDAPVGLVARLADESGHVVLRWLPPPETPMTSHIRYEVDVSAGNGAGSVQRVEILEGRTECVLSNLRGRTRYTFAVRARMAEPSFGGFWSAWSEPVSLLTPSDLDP

With CC(=O)NCC(=O)NCC(=O)N[C@H](C(=O)N[C@@H](Cc1ccc(O)cc1)C(=O)N[C@@H](CO)C(=O)N[C@H]1CSSC[C@@H](C(=O)N[C@@H](CCCNC(=N)N)C(=O)N2CCC[C@H]2C(=O)N[C@@H](CCC(N)=O)C(=O)N[C@@H](CCCNC(=N)N)C(=O)NCC(=O)NCCC(=O)N[C@@H](CCCCNC(=O)CN(CC(=O)NCCCC[C@H](NC(=O)CCNC(=O)CNC(=O)[C@H](CCCNC(=N)N)NC(=O)[C@H](CCC(N)=O)NC(=O)[C@@H]2CCCN2C(=O)[C@H](CCCNC(=N)N)NC(=O)[C@@H]2CSSC[C@H](NC(=O)[C@H](CO)NC(=O)[C@H](Cc3ccc(O)cc3)NC(=O)[C@@H](NC(=O)CNC(=O)CNC(C)=O)[C@@H](C)O)C(=O)N[C@@H](Cc3c[nH]cn3)C(=O)N[C@@H](Cc3ccccc3)C(=O)NCC(=O)N[C@@H](C)C(=O)N[C@@H](CC(C)C)C(=O)N[C@@H]([C@@H](C)O)C(=O)N[C@@H](Cc3c[nH]c4ccccc34)C(=O)N[C@@H](C(C)C)C(=O)N2)C(N)=O)C(=O)CCN)C(N)=O)NC(=O)[C@H](C(C)C)NC(=O)[C@H](Cc2c[nH]c3ccccc23)NC(=O)[C@H]([C@@H](C)O)NC(=O)[C@H](CC(C)C)NC(=O)[C@H](C)NC(=O)CNC(=O)[C@H](Cc2ccccc2)NC(=O)[C@H](Cc2c[nH]cn2)NC1=O)[C@@H](C)O [Peptide dimer] the “Phosphorylation levels of ERK1/2 MAPK and STAT5 after withdrawal” value (BaF3-hEPOR cells) was “showed a decline” and the “Serum concentration” value [1] was “mostly below detection limits”.
For “rHuEPO: recombinant human erythropoietin, as cited from literature”, the “Rate of internalization of the rHuEPO-receptor complex” value (UT-7 cells [2]) is given as 3.6 per hour and the “Time to lysosomal degradation post-internalization” value (UT-7 cells [2]) is given as 15 to 20 min.
With “rHuEPO (ESPO 3000): recombinant human erythropoietin product ESPO 3000, Kyowa Kirin” the “UT-7 cell proliferation under continuous treatment” value (UT-7 cells [3]) was “maintained cell proliferation over 7 consecutive days of treatment” and the “Phosphorylation levels of ERK1/2 MAPK and STAT5 after withdrawal” value (BaF3-hEPOR cells) was “showed a decline”.
Pegmolesatide (peptide) showed a Kd [4] of 0.28 nM.
